Data reported in ChEMBL document CHEMBL4390648, “Chemical synthesis, crystal structure, versatile evaluation of their biological activities and molecular simulations of novel pyrithiobac derivatives” (Eur J Med Chem, 2019).
Calls of active or inactive are those of the source. The rule behind the calls is not given here.

Key:
[1] = system: Candida albicans; assay: Antifungal activity against Candida albicans SC5314 grown in YNB medium incubated for 24 hrs by microdilution method; type: functional; conditions: SC5314, 24 h
Outline: (§1)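 C. albicans standard strain SC5314 and clinical isolates g5 and 17# tested by broth microdilution in YNB or RPMI 1640 medium. Plates incubated at 35 °C for up to 72 h, with visual readings taken at 24 h. MIC taken as the lowest concentration preventing visible growth.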

[2] = system: Candida albicans; assay: Antifungal activity against Candida albicans isolate 17 grown in YNB medium incubated for 24 hrs by microdilution method; type: functional; conditions: isolate 17, 24 h; outline: as §1
[3] = Inhibition of SARS coronavirus M protease using AVLQSGFRKK as substrate by FRET assay; design: species or system Severe acute respiratory syndrome-related coronavirus
Outline: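 Purified SARS-CoV Mpro assayed by FRET. Protein, compound and substrate were preheated at 37 °C and oscillated. Fluorescence (ex 320/em 405 nm) was read every 5 s for 200 reads. IC50 from V0/V = 1+[I]/IC50.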

[4] = system: Arabidopsis thaliana; assay: Inhibition of Arabidopsis thaliana AHAS catalytic subunit using pyruvate as substrate at 10 uM measured after 30 mins by colorimetric method relative to control
Outline: (§2)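 Colorimetric assay in 50 mM potassium phosphate pH 7.0 with 50 mM pyruvate, 1 mM thiamine diphosphate, 10 mM MgCl2 and 10 μM FAD. Incubated 30 min at 37 °C for plant AHAS and 30 °C for fungal AHAS. Acetolactate formed was then quantified.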

[5] = system: Colletotrichum; assay: Antifungal activity against Colletotrichum (W. anthracnose) assessed as reduction in growth at 50 mg/l by mycelium growth rate method relative to control; type: functional
Outline: (§3)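 Mycelium growth rate method against S. sclerotiorum, P. capsici, P. piricola, R. cerealis, W. anthracnose and R. bakanae. Each compound tested at 50 mg/L, with chlorothalonil and PTB as controls. Relative inhibitory ratio (%) calculated from mycelial growth.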

[6] = system: Ceratobasidium cereale; assay: Antifungal activity against Rhizoctonia cerealis assessed as reduction in growth at 50 mg/l by mycelium growth rate method relative to control; type: functional; outline: as §3
[7] = system: Tobacco mosaic virus; assay: Antiviral activity against Tobacco mosaic virus inoculated in Nicotiana tabacum leaves assessed as passivation by measuring local lesion numbers at 100 mg/l pre-incubated with virus for 30 mins followed by inoculation and measured up to 4 days; type: functional
Outline: (§4)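 Passivation assay: TMV mixed with an equal volume of compound solution for 30 min, then rubbed onto the left half of N. tabacum L. leaves. The right half received virus mixed with solvent as control. Local lesions counted 3–4 days after inoculation. Compounds tested at 500 or 100 mg/L.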

[8] = system: Tobacco mosaic virus; assay: Antiviral activity against Tobacco mosaic virus inoculated in Nicotiana tabacum leaves assessed as passivation by measuring local lesion numbers at 500 mg/l pre-incubated with virus for 30 mins followed by inoculation and measured up to 4 days; type: functional; outline: as §4
[9] = Cytotoxicity against HEK293T cells assessed as reduction in cell growth incubated for 48 hrs by MTT assay; type: cell-based, HEK-293T; conditions: human
Outline: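 293T cells in logarithmic phase seeded at 12000 cells/well overnight, then exposed to a range of compound concentrations for 48 h. MTT added for a further 4 h, formazan dissolved in DMSO, and OD570 read. CC50 is the concentration reducing viability by 50%.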

[10] = system: Phytophthora capsici; assay: Antifungal activity against Phytophthora capsici assessed as reduction in growth at 50 mg/l by mycelium growth rate method relative to control; type: functional; outline: as §3
[11] = system: Candida albicans; assay: Antifungal activity against Candida albicans isolate g5 grown in RPMI 1640 medium incubated for 24 hrs by microdilution method; type: functional; conditions: isolate g5, 24 h; outline: as §1
[12] = system: Candida albicans; assay: Inhibition of Candida albicans AHAS catalytic subunit at 10 uM using pyruvate as substrate measured after 30 mins by colorimetric method relative to control; outline: as §2
[13] = system: Sclerotinia sclerotiorum; assay: Antifungal activity against Sclerotinia sclerotiorum assessed as reduction in growth at 50 mg/l by mycelium growth rate method relative to control; type: functional; outline: as §3
[14] = system: Mythimna separata; assay: Insecticidal activity against Mythimna separata assessed as larval mortality at 600 mg/l by leaf-dip method; type: functional
[15] = system: Botryosphaeria berengeriana; assay: Antifungal activity against Physalospora pyricola assessed as reduction in growth at 50 mg/l by mycelium growth rate method relative to control; type: functional; outline: as §3
[16] = system: Brassica rapa subsp. oleifera; assay: Herbicidal activity against Brassica campestris L assessed as inhibition of rape root growth at 10 mg/l root growth incubated for 48 hrs relative to control; type: functional
Outline: (§5)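 Rape seeds soaked in distilled water for 4 h, then placed on filter paper wetted with inhibitor solution, 15 seeds per 6-cm dish. Germinated in the dark at 28 °C for 48 h. Mean length of 10 roots per plate measured.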

[17] = system: Candida albicans; assay: Antifungal activity against Candida albicans isolate 17 grown in RPMI 1640 medium incubated for 24 hrs by microdilution method; type: functional; conditions: isolate 17, 24 h; outline: as §1
[18] = system: Candida albicans; assay: Inhibition of Candida albicans AHAS catalytic subunit at 100 uM using pyruvate as substrate measured after 30 mins by colorimetric method relative to control; outline: as §2
[19] = system: Candida albicans; assay: Antifungal activity against Candida albicans SC5314 grown in RPMI 1640 medium incubated for 24 hrs by microdilution method; type: functional; conditions: SC5314, 24 h; outline: as §1
[20] = system: Fusarium fujikuroi; assay: Antifungal activity against Gibberella fujikuroi assessed as reduction in growth at 50 mg/l by mycelium growth rate method relative to control; type: functional; outline: as §3
[21] = system: Arabidopsis thaliana; assay: Inhibition of Arabidopsis thaliana AHAS catalytic subunit using pyruvate as substrate at 100 uM measured after 30 mins by colorimetric method relative to control; outline: as §2
[22] = system: Candida albicans; assay: Antifungal activity against Candida albicans isolate g5 grown in YNB medium incubated for 24 hrs by microdilution method; type: functional; conditions: isolate g5, 24 h; outline: as §1
[23] = system: Severe acute respiratory syndrome-related coronavirus; assay: Inhibition of SARS coronavirus M protease using AVLQSGFRKK as substrate at 20 uM by FRET assay relative to control
Outline: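 Purified SARS-CoV Mpro assayed by FRET. Protein, compound and substrate were preheated at 37 °C and oscillated. Fluorescence (ex 320/em 405 nm) was read every 5 s for 200 reads.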

[24] = system: Brassica rapa subsp. oleifera; assay: Herbicidal activity against Brassica campestris L assessed as inhibition of rape root growth at 100 mg/l root growth incubated for 48 hrs relative to control; type: functional; outline: as §5
[25] = system: Mythimna separata; assay: Insecticidal activity against Mythimna separata assessed as larval mortality at 10 mg/l by leaf-dip method; type: functional
[26] = system: Echinochloa crus-galli; assay: Pre-emergence herbicidal activity against Echinochloa crus-galli assessed as reduction in growth at 300g/ha measured after 24 days by green house pot method relative to control; type: functional; conditions: 576 h
[27] = system: Brassica rapa subsp. oleifera; assay: Post-emergence herbicidal activity against Brassica campestris assessed as reduction in growth at 300g/ha measured after 24 days by green house pot method relative to control; type: functional; conditions: 576 h
[28] = system: Amaranthus retroflexus; assay: Pre-emergence herbicidal activity against Amaranthus retroflexus assessed as reduction in growth at 300g/ha measured after 24 days by green house pot method relative to control; type: functional; conditions: 576 h
[29] = system: Amaranthus retroflexus; assay: Post-emergence herbicidal activity against Amaranthus retroflexus assessed as reduction in growth at 300g/ha measured after 24 days by green house pot method relative to control; type: functional; conditions: 576 h
[30] = system: Digitaria adscendens; assay: Pre-emergence herbicidal activity against Digitaria adscendens assessed as reduction in growth at 300g/ha measured after 24 days by green house pot method relative to control; type: functional; conditions: 576 h
[31] = system: Brassica rapa subsp. oleifera; assay: Pre-emergence herbicidal activity against Brassica campestris assessed as reduction in growth at 300g/ha measured after 24 days green house pot method relative to control; type: functional; conditions: 576 h
[32] = system: Digitaria adscendens; assay: Post-emergence herbicidal activity against Digitaria adscendens assessed as reduction in growth at 300g/ha measured after 24 days by based green house pot method relative to control; type: functional; conditions: 576 h
[33] = system: Echinochloa crus-galli; assay: Post-emergence herbicidal activity against Echinochloa crus-galli assessed as reduction in growth at 300g/ha measured after 24 days by green house pot method relative to control; type: functional; conditions: 576 h

| SMILES | MIC [1] [µg/mL] | MIC [2] [µg/mL] | inhibition [4] [%] | inhibition at 50 µg/mL [5] [%] | inhibition at 50 µg/mL [6] [%] | inhibition at 500 µg/mL [8] [%] | inhibition at 50 µg/mL [10] [%] | MIC [11] [µg/mL] | inhibition [12] [%] | inhibition at 50 µg/mL [13] [%] | mortality at 600 µg/mL [14] [%] | inhibition at 50 µg/mL [15] [%] | inhibition (INH) [16] [%] | MIC [17] [µg/mL] | inhibition [18] [%] | MIC [19] [µg/mL] | inhibition at 50 µg/mL [20] [%] | inhibition [21] [%] | MIC [22] [µg/mL] | inhibition [23] [%] | also measured |
| --- | --- | --- | --- | --- | --- | --- | --- | --- | --- | --- | --- | --- | --- | --- | --- | --- | --- | --- | --- | --- | --- |
| COc1nc(OC)nc(Sc2ccc(Br)cc2C#N)n1 | > 100 | > 100 | 57.3 | 21.4 | 66.7 | 0 | 8.3 | > 100 | 37.4 | 19.4 | 20 | 70.3 | 0 | > 100 | 81.1 | > 100 | 30.3 | 85.5 | > 100 | 100 | IC50 [3]: 4.54 µM; inhibition [7]: inactive; CC50 at 48 h [9]: 53.5 µM; inhibition (INH) [24]: 14% |
| CNC(=O)c1cc(Cl)cc(C)c1NC(=O)c1cc(Br)nn1-c1ncccc1Cl [CHLORANTRANILIPROLE] |  |  |  |  |  |  |  |  |  |  |  |  |  |  |  |  |  |  |  |  | mortality at 10 µg/mL [25]: 100% |
| COc1cc(OC)nc(Sc2ccc(Br)cc2C(=O)O)n1 | > 100 | > 100 | 61 | 40.5 | 72.6 | 0 | 33.3 | > 100 | 50.5 | 63.9 | 65 | 37.5 | 80.7 | > 100 | 97 | > 100 | 27.3 | 100 | > 100 | 0 | inhibition at 300 g/ha [26]: 0%; inhibition at 300 g/ha [27]: 80.2%; inhibition at 300 g/ha [28]: 93.8%; inhibition at 300 g/ha [29]: 58.7%; inhibition at 300 g/ha [30]: 27%; inhibition at 100 µg/mL [7]: 0%; inhibition at 300 g/ha [31]: 89.9%; inhibition at 300 g/ha [32]: 12.8%; inhibition at 300 g/ha [33]: 72.3%; inhibition (INH) [24]: 93.6% |
